Measured values: publication PMC7993274 (Clinical and Translational Science, 2020)

Key:
[1] = Treatment-emergent adverse events, SAD period; format: in vivo, human
Outline: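 Double-blind, placebo-controlled study in healthy men and nonchildbearing women aged 18–55 y. The SAD period gave one fasted oral dose; the MAD period gave fed dosing q.d. for 10 days, plus a separate b.i.d. cohort. TEAEs, serious AEs and discontinuation AEs were monitored ≥28 days after the last dose. Vital signs, physical exam, 12-lead ECG, hematology, clinical chemistry and urinalysis were also recorded. Data summarized descriptively.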

[2] = system: CYP1A2, CYP2D6, and CYP3A; conditions: cited from earlier work
[3] = system: MRP1; conditions: cited from earlier work

Cn1cc(-c2cn3nccc3c(-c3cnn([C@]4(CC#N)C[C@@H](C#N)C4)c3)n2)cn1 [PF‐06826647]
AEs leading to study drug dose reduction or interruption ([1]; SAD 100 mg (n = 7)): 0 n | Participants with AEs ([1]; SAD 100 mg (n = 7)): 1 (14.3) n (%) | Participants with TEAEs: Alanine aminotransferase increased ([1]; SAD 100 mg (n = 7)): 0 n (%) | Participants with TEAEs: Aspartate aminotransferase increased ([1]; SAD 100 mg (n = 7)): 0 n (%) | Participants with TEAEs: Edema ([1]; SAD 100 mg (n = 7)): 1 (14.3) n (%) | Participants with TEAEs: Face edema ([1]; SAD 100 mg (n = 7)): 1 (14.3) n (%) | Participants with TEAEs: Gastrointestinal disorders (SOC) ([1]; SAD 100 mg (n = 7)): 1 (14.3) n (%) | Participants with TEAEs: General disorders and administration site conditions (SOC) ([1]; SAD 100 mg (n = 7)): 1 (14.3) n (%) | Participants with TEAEs: Headache ([1]; SAD 100 mg (n = 7)): 1 (14.3) n (%) | Participants with TEAEs: Injury, poisoning, and procedural complications (SOC) ([1]; SAD 100 mg (n = 7)): 1 (14.3) n (%) | Participants with TEAEs: Investigations (SOC) ([1]; SAD 100 mg (n = 7)): 0 n (%) | Participants with TEAEs: Nausea ([1]; SAD 100 mg (n = 7)): 1 (14.3) n (%) | Participants with TEAEs: Nervous system disorders (SOC) ([1]; SAD 100 mg (n = 7)): 1 (14.3) n (%) | Participants with TEAEs: Periorbital hematoma ([1]; SAD 100 mg (n = 7)): 1 (14.3) n (%) | Participants with TEAEs: Periorbital hemorrhage ([1]; SAD 100 mg (n = 7)): 1 (14.3) n (%) | Participants with TEAEs: Peripheral swelling ([1]; SAD 100 mg (n = 7)): 0 n (%) | Participants with TEAEs: Pruritus ([1]; SAD 100 mg (n = 7)): 1 (14.3) n (%) | Participants with TEAEs: Rash ([1]; SAD 100 mg (n = 7)): 1 (14.3) n (%) | Participants with TEAEs: Skin and subcutaneous tissue disorders (SOC) ([1]; SAD 100 mg (n = 7)): 1 (14.3) n (%) | Participants with TEAEs: Urticaria ([1]; SAD 100 mg (n = 7)): 1 (14.3) n (%) | SAEs ([1]; SAD 100 mg (n = 7)): 0 n | Severe AEs ([1]; SAD 100 mg (n = 7)): 0 n | AEs ([1]; SAD 400 mg (n = 8)): 0 n | AEs leading to study drug dose reduction or interruption ([1]; SAD 400 mg (n = 8)): 0 n | Participants with AEs ([1]; SAD 400 mg (n = 8)): 0 n (%) | Participants with TEAEs: Alanine aminotransferase increased ([1]; SAD 400 mg (n = 8)): 0 n (%) | Participants with TEAEs: Aspartate aminotransferase increased ([1]; SAD 400 mg (n = 8)): 0 n (%) | Participants with TEAEs: Edema ([1]; SAD 400 mg (n = 8)): 0 n (%) | Participants with TEAEs: Face edema ([1]; SAD 400 mg (n = 8)): 0 n (%) | Participants with TEAEs: Gastrointestinal disorders (SOC) ([1]; SAD 400 mg (n = 8)): 0 n (%) | Participants with TEAEs: General disorders and administration site conditions (SOC) ([1]; SAD 400 mg (n = 8)): 0 n (%) | Participants with TEAEs: Headache ([1]; SAD 400 mg (n = 8)): 0 n (%) | Participants with TEAEs: Injury, poisoning, and procedural complications (SOC) ([1]; SAD 400 mg (n = 8)): 0 n (%) | Participants with TEAEs: Investigations (SOC) ([1]; SAD 400 mg (n = 8)): 0 n (%) | Participants with TEAEs: Nausea ([1]; SAD 400 mg (n = 8)): 0 n (%) | Participants with TEAEs: Nervous system disorders (SOC) ([1]; SAD 400 mg (n = 8)): 0 n (%) | Participants with TEAEs: Periorbital hematoma ([1]; SAD 400 mg (n = 8)): 0 n (%) | Participants with TEAEs: Periorbital hemorrhage ([1]; SAD 400 mg (n = 8)): 0 n (%) | Participants with TEAEs: Peripheral swelling ([1]; SAD 400 mg (n = 8)): 0 n (%) | Participants with TEAEs: Pruritus ([1]; SAD 400 mg (n = 8)): 0 n (%) | Participants with TEAEs: Rash ([1]; SAD 400 mg (n = 8)): 0 n (%) | Participants with TEAEs: Skin and subcutaneous tissue disorders (SOC) ([1]; SAD 400 mg (n = 8)): 0 n (%) | Participants with TEAEs: Urticaria ([1]; SAD 400 mg (n = 8)): 0 n (%) | SAEs ([1]; SAD 400 mg (n = 8)): 0 n | Severe AEs ([1]; SAD 400 mg (n = 8)): 0 n | AEs ([1]; SAD 1,600 mg (n = 6)): 3 n | AEs leading to study drug dose reduction or interruption ([1]; SAD 1,600 mg (n = 6)): 0 n | Participants with AEs ([1]; SAD 1,600 mg (n = 6)): 2 (33.3) n (%) | Participants with TEAEs: Alanine aminotransferase increased ([1]; SAD 1,600 mg (n = 6)): 1 (16.7) n (%) | Participants with TEAEs: Aspartate aminotransferase increased ([1]; SAD 1,600 mg (n = 6)): 1 (16.7) n (%) | Participants with TEAEs: Edema ([1]; SAD 1,600 mg (n = 6)): 0 n (%) | Participants with TEAEs: Face edema ([1]; SAD 1,600 mg (n = 6)): 0 n (%) | Participants with TEAEs: Gastrointestinal disorders (SOC) ([1]; SAD 1,600 mg (n = 6)): 0 n (%) | Participants with TEAEs: General disorders and administration site conditions (SOC) ([1]; SAD 1,600 mg (n = 6)): 1 (16.7) n (%) | Participants with TEAEs: Headache ([1]; SAD 1,600 mg (n = 6)): 0 n (%) | Participants with TEAEs: Injury, poisoning, and procedural complications (SOC) ([1]; SAD 1,600 mg (n = 6)): 0 n (%) | Participants with TEAEs: Investigations (SOC) ([1]; SAD 1,600 mg (n = 6)): 1 (16.7) n (%) | Participants with TEAEs: Nausea ([1]; SAD 1,600 mg (n = 6)): 0 n (%) | Participants with TEAEs: Nervous system disorders (SOC) ([1]; SAD 1,600 mg (n = 6)): 0 n (%) | Participants with TEAEs: Periorbital hematoma ([1]; SAD 1,600 mg (n = 6)): 0 n (%) | Participants with TEAEs: Periorbital hemorrhage ([1]; SAD 1,600 mg (n = 6)): 0 n (%) | Participants with TEAEs: Peripheral swelling ([1]; SAD 1,600 mg (n = 6)): 1 (16.7) n (%) | Participants with TEAEs: Pruritus ([1]; SAD 1,600 mg (n = 6)): 0 n (%) | Participants with TEAEs: Rash ([1]; SAD 1,600 mg (n = 6)): 0 n (%) | Participants with TEAEs: Skin and subcutaneous tissue disorders (SOC) ([1]; SAD 1,600 mg (n = 6)): 0 n (%) | Participants with TEAEs: Urticaria ([1]; SAD 1,600 mg (n = 6)): 0 n (%) | SAEs ([1]; SAD 1,600 mg (n = 6)): 0 n | Severe AEs ([1]; SAD 1,600 mg (n = 6)): 0 n | major human clearance pathway [2]: cytochrome P450 (CYP)‐mediated (via CYP1A2, CYP2D6, and CYP3A) metabolism | inhibition of transporter protein MRP1 [3]: minimal inhibition
